Legend:
[1] = system: Brassica rapa subsp. oleifera; assay: Herbicidal activity against Brassica rapa subsp. oleifera assessed as inhibition of fresh plant weight at 750 g/ha using preemergence protocol measured after 24 days under green house conditions; settings: pre-emergence
Amaranthus retroflexus [2] = assay: Herbicidal activity against Amaranthus retroflexus assessed as inhibition of fresh plant weight at 750 g/ha using postemergence protocol measured after 24 days under green house conditions; settings: post-emergence
Amaranthus retroflexus [3] = assay: Herbicidal activity against Amaranthus retroflexus assessed as inhibition of fresh plant weight at 750 g/ha using preemergence protocol measured after 24 days under green house conditions; settings: pre-emergence
[4] = system: Brassica rapa subsp. oleifera; assay: Herbicidal activity against Brassica rapa subsp. oleifera assessed as inhibition of fresh plant weight at 150 g/ha using postemergence protocol measured after 24 days under green house conditions; settings: post-emergence
Amaranthus retroflexus [5] = assay: Herbicidal activity against Amaranthus retroflexus assessed as inhibition of fresh plant weight at 150 g/ha using postemergence protocol measured after 24 days under green house conditions; settings: post-emergence
Echinochloa crus-galli [6] = assay: Herbicidal activity against Echinochloa crus-galli (barnyard grass) assessed as inhibition of fresh plant weight at 750 g/ha using preemergence protocol measured after 24 days under green house conditions; settings: pre-emergence
Spirodela polyrhiza [7] = assay: Inhibition of chlorophyll in Spirodela polyrhiza fronds at 1 ug/mL using light intensity of 45 uE/m2/s measured after 7 days; assay type: functional; settings: 168 h
How it was run: (§1)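 Giant duckweed assay. Compound in DMF dropped onto filter paper, solvent evaporated 15 min, paper placed in flask with 15 mL fresh medium and shaken >10 min. 10 fronds inoculated per flask and grown 7 days at 23-26 °C, 16 h light/8 h dark, ca. 45 µE m^-2 s^-1. DMF plus medium served as control. Chl extracted in 96% ethanol overnight at 4 °C; OD read at 665 and 649 nm; content expressed as percent of control.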

[8] = system: Brassica rapa subsp. oleifera; assay: Herbicidal activity against Brassica rapa subsp. oleifera assessed as inhibition of fresh plant weight at 600 g/ha using postemergence protocol measured after 24 days under green house conditions; settings: post-emergence
Amaranthus retroflexus [9] = assay: Herbicidal activity against Amaranthus retroflexus assessed as inhibition of fresh plant weight at 300 g/ha using postemergence protocol measured after 24 days under green house conditions; settings: post-emergence
Digitaria [10] = assay: Herbicidal activity against Digitaria adscendens assessed as inhibition of fresh plant weight at 750 g/ha using postemergence protocol measured after 24 days under green house conditions; settings: in Digitaria adscendens, post-emergence
[11] = system: Brassica rapa subsp. oleifera; assay: Herbicidal activity against Brassica rapa subsp. oleifera assessed as inhibition of fresh plant weight at 300 g/ha using postemergence protocol measured after 24 days under green house conditions; settings: post-emergence
Digitaria [12] = assay: Herbicidal activity against Digitaria adscendens assessed as inhibition of fresh plant weight at 750 g/ha using preemergence protocol measured after 24 days under green house conditions; settings: in Digitaria adscendens, pre-emergence
Echinochloa crus-galli [13] = assay: Herbicidal activity against Echinochloa crus-galli (barnyard grass) assessed as inhibition of fresh plant weight at 750 g/ha using postemergence protocol measured after 24 days under green house conditions; settings: post-emergence
[14] = system: Brassica rapa subsp. oleifera; assay: Herbicidal activity against Brassica rapa subsp. oleifera assessed as inhibition of fresh plant weight at 750 g/ha using postemergence protocol measured after 24 days under green house conditions; settings: post-emergence
Spirodela polyrhiza [15] = assay: Inhibition of chlorophyll in Spirodela polyrhiza fronds at 10 ug/mL using light intensity of 45 uE/m2/s measured after 7 days; assay type: functional; settings: 168 h
How it was run: as §1

Amaranthus retroflexus [16] = assay: Herbicidal activity against Amaranthus retroflexus assessed as inhibition of fresh plant weight at 600 g/ha using postemergence protocol measured after 24 days under green house conditions; settings: post-emergence
Amaranthus retroflexus [17] = assay: Herbicidal activity against Amaranthus retroflexus assessed as inhibition of fresh plant weight at 75 g/ha using postemergence protocol measured after 24 days under green house conditions; settings: post-emergence
[18] = system: Brassica rapa subsp. oleifera; assay: Herbicidal activity against Brassica rapa subsp. oleifera assessed as inhibition of fresh plant weight at 75 g/ha using postemergence protocol measured after 24 days under green house conditions; settings: post-emergence

| Structure (SMILES) | inhibition at 750 g/ha [1] | inhibition at 750 g/ha (Amaranthus retroflexus [2]) | inhibition at 750 g/ha (Amaranthus retroflexus [3]) | inhibition at 150 g/ha [4] | inhibition at 150 g/ha (Amaranthus retroflexus [5]) | inhibition at 750 g/ha (Echinochloa crus-galli [6]) | inhibition at 1 µg/mL (Spirodela polyrhiza [7]) | inhibition at 600 g/ha [8] | inhibition at 300 g/ha (Amaranthus retroflexus [9]) | inhibition at 750 g/ha (Digitaria [10]) | inhibition at 300 g/ha [11] | inhibition at 750 g/ha (Digitaria [12]) | inhibition at 750 g/ha (Echinochloa crus-galli [13]) | inhibition at 750 g/ha [14] | inhibition at 10 µg/mL (Spirodela polyrhiza [15]) | inhibition at 600 g/ha (Amaranthus retroflexus [16]) | inhibition at 75 g/ha (Amaranthus retroflexus [17]) | inhibition at 75 g/ha [18] |
| --- | --- | --- | --- | --- | --- | --- | --- | --- | --- | --- | --- | --- | --- | --- | --- | --- | --- | --- |
| Cc1cccc(Nc2nnc(C)cc2-c2cccc(C(F)(F)F)c2)c1 | 18% | 64% | 81% | 0% | 23% | 8% | 100% | 42% | 25% | 6% | 30% | 7% | 29% | 79% | 100% | 52% | – | – |
| Cc1ccc(Nc2nnc(C)cc2-c2cccc(C(F)(F)F)c2)cc1 | 82% | 85% | 90% | 39% | 17% | 0% | 95% | 59% | 28% | 18% | 54% | 17% | 2% | 99% | 96% | 59% | – | – |
| Cc1cc(-c2cccc(C(F)(F)F)c2)c(Nc2ccccc2F)nn1 | 18% | 100% | 0% | 67% | 48% | 0% | 100% | 96% | 58% | 40% | 88% | 15% | 21% | 100% | 100% | 75% | 39% | 60% |
| Cc1cc(-c2cccc(C(F)(F)F)c2)c(Nc2ccc(F)cc2)nn1 | 8% | 85% | 19% | 58% | 43% | 2% | 100% | 93% | 55% | 0% | 83% | 0% | 23% | 88% | 100% | 64% | 32% | 55% |
| Cc1cc(-c2cccc(C(F)(F)F)c2)c(Nc2ccc(Cl)cc2)nn1 | 18% | 100% | 0% | 87% | 45% | 0% | 87% | 90% | 60% | 0% | 89% | 0% | 0% | 100% | 100% | 66% | 42% | 52% |
| Cc1cc(-c2cccc(C(F)(F)F)c2)c(Nc2cccc(C(F)(F)F)c2)nn1 | 0% | 95% | 0% | 72% | 37% | 0% | 100% | 88% | 42% | 0% | 79% | 0% | 8% | 96% | 100% | 54% | 32% | 48% |

Reference: ChEMBL document CHEMBL3046507, “Synthesis and herbicidal activities of novel 3-N-substituted amino-6-methyl-4-(3-trifluoromethylphenyl)pyridazine derivatives” (2008)
